Results taken from paper PMC8436581 (Molecular Diversity, 2021).
Entries after “also recorded” stand apart in the source; their conditions may differ. Like-named read-outs stand apart in the source and are kept apart here.

Experiments:
[1] = tested on: α-glycosidase; test: In vitro α-glycosidase inhibition assay; assay type: biochemical; details: ratio of IC50 values against acarbose
[2] = tested on: α-glycosidase; test: Enzyme kinetic study; assay type: biochemical; details: Lineweaver–Burk plot
In short: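 Double-reciprocal analysis: reciprocal rate (1/V) plotted against reciprocal substrate concentration (1/[S]) at several inhibitor concentrations to assign the inhibition mode; Ki obtained from a secondary plot of inhibitor concentration [I] versus 1/Vi'max.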

[3] = target: α-glycosidase; details: cited from earlier work

Row | improvement in potency compared to acarbose [1] | SMILES | type of inhibition [2] | other results
1 | 15 fold | COc1cc(-c2nc3ccccc3[nH]2)ccc1OCc1cn(CC(=O)Nc2cnc(-c3ccc(C)cc3)s2)nn1 [9i, 2-{4-[4-(1H-1,3-benzodiazol-2-yl)-2-methoxyphenoxymethyl]-1H-1,2,3-triazol-1-yl}-N-[2-(4-methylphenyl)-1,3-thiazol-5-yl]acetamide] |  | 
2 |  | COc1cc(-c2nc3ccccc3[nH]2)ccc1OCc1cn(CC(=O)Nc2cnc(-c3ccccc3)s2)nn1 [9g, 2-{4-[4-(1H-1,3-benzodiazol-2-yl)-2-methoxyphenoxymethyl]-1H-1,2,3-triazol-1-yl}-N-(2-phenyl-1,3-thiazol-5-yl)acetamide] | uncompetitive inhibitors; also recorded: uncompetitive type of inhibition | 
3 |  | C[C@H]1O[C@H](O[C@H]2[C@H](O)[C@@H](O)[C@@H](O[C@H]3[C@H](O)[C@@H](O)C(O)O[C@@H]3CO)O[C@@H]2CO)[C@H](O)[C@@H](O)[C@@H]1N[C@H]1C=C(CO)[C@@H](O)[C@H](O)[C@H]1O (stereo partly shown) [Acarbose] |  | IC50 ([3]; arylthiazole-pyridine derivatives): 856.5 ± 5.6 µM; IC50 ([3]; benzimidazole bearing bis-Schiff bases): 38.5 µM; IC50 ([3]; benzimidazole-1,2,3-triazole hybrids): 750 ± 12.5 µM; IC50 ([3]; benzimidazole-based oxadiazole derivatives): 38.5 ± 0.8 µM; IC50 ([3]; thiourea derivatives bearing benzimidazole): 774 µM
4 |  | O=C(Cn1cc(COc2ccc(-c3nc4ccccc4[nH]3)cc2)nn1)Nc1cnc(-c2ccc(Br)cc2)s1 [9c, 2-{4-[4-(1H-1,3-benzodiazol-2-yl)phenoxymethyl]-1H-1,2,3-triazol-1-yl}-N-[2-(4-bromophenyl)-1,3-thiazol-5-yl]acetamide] | uncompetitive inhibitors; also recorded: uncompetitive type of inhibition | 
5 |  | Cc1ccc(-c2ncc(NC(=O)Cn3cc(COc4ccc(-c5nc6ccc(C)cc6[nH]5)cc4)nn3)s2)cc1 [9m, 2-{4-[4-(6-Methyl-1H-1,3-benzodiazol-2-yl)phenoxymethyl]-1H-1,2,3-triazol-1-yl}-N-[2-(4-methylphenyl)-1,3-thiazol-5-yl]acetamide] | uncompetitive inhibitors; also recorded: uncompetitive type of inhibition | 
6 | around 39 fold | O=C(Cn1cc(COc2ccc(-c3nc4ccccc4[nH]3)cc2)nn1)Nc1cnc(-c2ccccc2)s1 [9a, 2-{4-[4-(1H-1,3-benzodiazol-2-yl)phenoxymethyl]-1H-1,2,3-triazol-1-yl}-N-(2-phenyl-1,3-thiazol-5-yl)acetamide] |  | 
